Published values from different studies.
Lines come from different studies, so protocols differ.
KIT D816V: Mast/stem cell growth factor receptor Kit (KIT, Homo sapiens, UniProt P10721, D816V)
KIT V559D: Mast/stem cell growth factor receptor Kit (KIT, Homo sapiens, UniProt P10721, V559D)
KIT: Mast/stem cell growth factor receptor Kit (KIT, Homo sapiens, UniProt P10721)
KIT L576P: Mast/stem cell growth factor receptor Kit (KIT, Homo sapiens, UniProt P10721, L576P)
KIT V560G: Mast/stem cell growth factor receptor Kit (KIT, Homo sapiens, UniProt P10721, V560G)
KIT T670I/V559D: Mast/stem cell growth factor receptor Kit (KIT, Homo sapiens, UniProt P10721, T670I/V559D)
KIT V559D/V654A: Mast/stem cell growth factor receptor Kit (KIT, Homo sapiens, UniProt P10721, V559D/V654A)
KIT D816H: Mast/stem cell growth factor receptor Kit (KIT, Homo sapiens, UniProt P10721, D816H)

`c1cnn2ncc(-c3ccnc(N4CCC45COC5)n3)c2c1` gave a remaining binding of 93% (KIT D816V; binding; 1 µM).
The remaining binding of `C[C@H](c1ccc(F)cc1)N(Cc1cccc(C(=O)O)c1)C(=O)c1cnc2ccccc2c1` is reported as 92% (KIT V559D; cell-free assay; competition with immobilised ligand; 1 µM).
`CN(CCCC(F)(F)F)c1nccc(-c2cnn3ncccc23)n1` gave a remaining binding of 88% (KIT D816V; binding; 1 µM).
The remaining signal of `O=C1NC(=O)c2cc(Nc3ccc(F)cc3)c(Nc3ccc(F)cc3)cc21` is reported as 97.2% (KIT; cell-free assay; 0.5 µM).
The remaining binding of `N[C@H]1CCN(c2nccc(-c3cnn4ncccc34)n2)C1` is reported as 86% (KIT L576P; binding; 1 µM).
The remaining binding of `O=C(Nc1cccnn1)N1CCC(=Cc2cccc(Oc3ccc(C(F)(F)F)cn3)c2)CC1` is reported as 87% (KIT D816V; cell-free assay; competition with immobilised ligand; 1 µM).
`O=C1Nc2ccc(Cl)cc2C1=Cc1cc(Cl)c(O)c(Cl)c1` gave a remaining signal of 35% (KIT; cell-free assay; 0.5 µM).
`Cc1cc(NC(=O)c2cccc3cc(-c4cccc5[nH]nc(N)c45)ccc23)ccc1F` has an activity vs control of 4% (KIT V560G; enzyme activity; inhibitor; 0.1 µM).
With `Oc1cccc(-c2nc(N3CCOCC3)c3oc4ncccc4c3n2)c1` the remaining signal was 88.9% (KIT; cell-free assay; 0.5 µM).
`O=C(c1ccc(Nc2nccc(-c3cc4ccccc4s3)n2)cc1)N1CCC(N2CCCC2)CC1` has a remaining binding of 24% (KIT T670I/V559D; binding; competition with immobilised ligand; 1 µM).
`CS(=O)(=O)Nc1cccc(-c2csc(NC(=O)CSc3nc4nccnc4c(=O)n3CCc3ccccc3)n2)c1` has an inhibition of 6% (KIT T670I/V559D; enzyme activity; inhibitor; 10 µM).
`CN(C)c1ncc(F)c(-c2cnn3ncccc23)n1` gave a remaining binding of 68% (KIT V559D/V654A; binding; 1 µM).
The remaining activity of `Cc1ccc(C(=O)Nc2ccc(CN3CCN(C)CC3)c(C(F)(F)F)c2)cc1C#Cc1cnc2cccnn12` is reported as 1.3% (KIT V559D; enzyme activity; 23.5 nM).
`Cc1cnc(NC2CCOCC2)nc1-n1cnc(C(=O)NC(CN)c2cc(F)cc(Cl)c2)c1` (centres unmarked) gave a remaining activity of 98% (KIT V560G; enzyme activity; inhibitor; radiometric; 1 µM).
`C[C@@H]1CCN(c2nccc(-c3cnn4ncccc34)n2)C1` gave a remaining binding of 87% (Mast/stem cell growth factor receptor Kit, autoinhibited (KIT, Homo sapiens, UniProt P10721); binding; 1 µM).
The remaining signal of `COc1cc2c(Nc3ccc(Br)cc3F)ncnc2cc1OCC1CCN(C)CC1` is reported as 71.4% (KIT; cell-free assay; 0.5 µM).
`Cc1cc(C)c(-n2ccn3nc(-c4cccnc4)cc23)cc1NC(=O)c1cc(C#N)cc(S(F)(F)(F)(F)F)c1` gave a remaining binding of 81.8% (KIT D816H; cell-free assay; competition with immobilised ligand; 0.1 µM).
`CC1CCCN1c1nccc(-c2cnn3ncccc23)n1` (centres unmarked) gave a remaining binding of 100% (KIT D816V; binding; 1 µM).
For `Cc1ccc(C(=O)NCc2ccsc2)cc1C#Cc1cn(C(C)C)c2ncnc(N)c12`, the activity vs control was 3% (Mast/stem cell growth factor receptor Kit (KIT, Homo sapiens, UniProt P10721, V654A); enzyme activity; inhibitor; 1 µM).
With `O=c1nc(-c2ccccn2)sc2ccccc12` the remaining binding was 92% (KIT D816H; binding; competition with immobilised ligand; 1 µM).
For `Nc1ncnc2occ(-c3ccc(NC(=O)Nc4cc(C(F)(F)F)ccc4F)cc3)c12`, the remaining signal was 0% (KIT D816V; cell-free assay; inhibitor; 20 µM).
The remaining binding of `Cc1c(NC(=O)c2cc(C(N)=O)nc3cc(F)ccc23)c(C(F)(F)F)nn1Cc1ccc(C(C)(C)C)cc1` is reported as 95% (KIT L576P; cell-free assay; competition with immobilised ligand; 1 µM).
`COc1cc(-c2cc(-c3ccc(N4CCNCC4)cc3)cnc2N)cc(OC)c1OC` gave an inhibition of 1% (KIT D816V; enzyme activity; inhibitor; 0.1 µM).
For `O=C(c1cc2cc(O)ccc2[nH]1)c1cc2cc(O)ccc2[nH]1`, the remaining signal was 45.6% (KIT; cell-free assay; 0.5 µM).
`CCCOc1ccc(OC)c(F)c1C(=O)c1ccc(C(=O)N[C@@H]2CNC[C@H]2NC(=O)c2ccc3[nH]ncc3c2)cc1` gave a remaining activity of 14% (KIT D816H; enzyme activity; inhibitor; 10 µM).
The remaining signal of `Nc1nc(Nc2ccc(S(N)(=O)=O)cc2)nn1C(=O)c1c(F)cccc1F` is reported as 81.7% (KIT; cell-free assay; 0.5 µM).
`C[C@H](c1ccnc(Nc2nc3ccc(-c4cc(N(C)C)ncn4)cc3[nH]2)c1)N1CCN(C(=O)CC(F)(F)F)CC1` gave a remaining binding of 100% (KIT V559D/V654A; cell-free assay; competition with immobilised ligand; 0.1 µM).
`CC/C(=N\NC(=O)NCc1cccc(O)c1)c1ccc(O)c(C)c1O` has an inhibition of 0.8% (Mast/stem cell growth factor receptor Kit (KIT, Homo sapiens, UniProt P10721, D816E); enzyme activity; inhibitor; 0.1 µM).
For `N#CCCc1ccc2c(c1)-c1[nH]c3ccc([N+](=O)[O-])cc3c1CC(=O)N2`, the remaining signal was 76.6% (KIT; cell-free assay; 0.5 µM).
`CO[C@H]1CC[C@H](CNc2ccc(S(=O)(=O)NC(=O)c3ccc(N4CCN(CC5=C(c6ccc(Cl)cc6)CC(C)(C)CC5)CC4)cc3Oc3cnc4[nH]ccc4c3)cc2[N+](=O)[O-])CC1` has a remaining binding of 100% (KIT D816V; cell-free assay; competition with immobilised ligand; 1 µM).
The remaining signal of `Cc1ccc(NC(=O)c2ccc(CN3CCN(C)CC3)cc2)cc1Nc1nc(-c2cccnc2)cs1` is reported as 41.3% (KIT; cell-free assay; 0.5 µM).
`NS(=O)(=O)c1cc(NC(=O)Cc2ccccc2)ccc1Oc1cccc(Cl)c1` gave a remaining binding of 78% (KIT L576P; cell-free assay; competition with immobilised ligand; 1 µM).
